Values belong to the compound of their own block, whether it stands above or below them. The source made the active and inactive calls.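 Rule for the calls: active = a clear dose-dependent boost of the acetylcholine calcium response in rat M2 cells, with a fitted potency; inactive = the rest.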
Molecular target: Muscarinic acetylcholine receptor M2 (Rattus norvegicus) (UniProt P10980)
Test: rat M2 positive allosteric modulation, dose response, counter-screen for M4 PAM project, CHO Gqi5 cells, calcium fluorescence (AID 588748)
Settings: CHO rM2/Gqi5 calcium mobilization, PAM mode, FDSS
Summary of the method: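 Test system: Rat M2/Gqi5 CHO cells | Also added: Acetylcholine at EC20, followed by acetylcholine at EC80 | Schedule: Compound 144 s before EC20 ACh, EC80 ACh 86 s later, 37 °C | Signal: Fluo-4 fluorescence of calcium mobilization | Measure: EC50 and percent ACh max response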

Chain of Muscarinic acetylcholine receptor M2 (Rattus norvegicus) (P10980 whole entry, looked up): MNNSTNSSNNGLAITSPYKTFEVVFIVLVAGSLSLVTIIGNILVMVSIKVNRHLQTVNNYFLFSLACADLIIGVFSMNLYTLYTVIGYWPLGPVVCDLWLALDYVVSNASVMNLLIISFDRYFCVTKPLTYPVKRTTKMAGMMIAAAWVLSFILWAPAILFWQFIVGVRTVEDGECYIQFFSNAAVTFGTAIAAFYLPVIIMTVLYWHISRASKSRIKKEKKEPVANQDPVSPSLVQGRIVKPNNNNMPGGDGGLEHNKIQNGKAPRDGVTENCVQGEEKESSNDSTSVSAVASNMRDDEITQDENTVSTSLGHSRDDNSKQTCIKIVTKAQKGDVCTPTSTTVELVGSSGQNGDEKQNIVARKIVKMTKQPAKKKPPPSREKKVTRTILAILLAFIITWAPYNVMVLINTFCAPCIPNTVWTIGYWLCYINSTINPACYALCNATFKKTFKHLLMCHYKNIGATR

- percent of ACh max response (at 30 µM (top of the series)): inactive
Structure (SMILES): Cc1nc2sc(C(=O)NCCc3ccncc3)c(N)c2c(C)c1Cl

- percent of ACh max response (at 45.3 µM (top of the series)): inactive
Structure (SMILES): Cc1nc2sc(C(=O)NCc3ccncc3)c(N)c2c(C)c1Cl

- percent of ACh max response (at 45.3 µM (top of the series)): inactive
Structure (SMILES): Cc1nc2sc(C(=O)NCc3cccnc3)c(N)c2c(C)c1Cl

The remaining lines, values behind:

Structure (SMILES): Cc1nc2sc(C(=O)NCc3cccc(F)c3F)c(N)c2c(C)c1Cl
- percent of ACh max response (at 30 µM (top of the series)): inactive

Structure (SMILES): Cc1nc2sc(C(=O)NC3CC3)c(N)c2c(C)c1Cl
- EC50: 640 nM

Structure (SMILES): Cc1nc2sc(C(=O)NCc3nccs3)c(N)c2c(C)c1Cl
- percent of ACh max response (at 30 µM (top of the series)): inactive

Structure (SMILES): Cc1nc2sc(C(=O)NCc3ccncn3)c(N)c2c(C)c1Cl
- percent of ACh max response (at 30 µM (top of the series)): inactive

Structure (SMILES): Cc1nc2sc(C(=O)NCc3ccccc3)c(N)c2c(C)c1Cl
- percent of ACh max response (at 37.4 µM (top of the series)): inactive

Structure (SMILES): Cc1nc2sc(C(=O)NCc3ccc4c(c3)OCO4)c(N)c2c(C)c1Cl
- percent of ACh max response (at 36.8 µM (top of the series)): inactive
